Yeast life ext – extends the lifespan of yeast; S. cerevisiae growth with nicotinamide, OD615; deaD strain in restrictive glucose medium; inhibition of the nicotinamide effect, % at 10 µM; 0.68% of 130,000 active; AID 775;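 active = inhibition above a set limit, placed 3 SD over the median of all compounds, cut at about 26% in these data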;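 note: 0% = nicotinamide-treated wells and 100% = cells grown without nicotinamide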
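assay system = DeaD-strain S. cerevisiae | buffer or medium = restrictive glucose medium | reagent = 1.5 mM nicotinamide | compound = 10 µM single point, 0.25% DMSO | incubation = 48 h compound exposure at 30 °C, humidified | signal = OD615 measurement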
RAM network inh – inhibitors of the yeast RAM network | S. cerevisiae dse1pr::URA3 reporter, 5-FOA growth OD615, 2 d; analog-sensitive cbk1-as2 kinase mutant strain | inhibition, % at 50 µM | 1.8% of 190,000 active | AID 868;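 active = inhibition above a set limit, 3 SD over mean compound inhibition, cut at about 8.4% in these data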;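 note: 0% = DMSO-only wells with no growth and 100% = 10 µM 1-NA-PP1 full growth; inhibition rescues growth on 5-FOA so higher OD means more RAM inhibition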
SDO1 yeast rescue – compounds rescuing growth of sdo1-depleted yeast, bone marrow failure model | S. cerevisiae sdo1-depleted JHY4D growth rescue, OD600 30 h; stronger effect = higher value; pdr5 snq2 efflux-pump mutant strain | z-score at 10 µM | 0.21% of 140,000 active;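 active = z-score above 3 at both the 24 hr and the 30 hr optical density reads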;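 note: z-score against mean and SD of all compound wells on the same plate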
BB579 growth dn – reduces growth of yeast BB579 in restrictive medium | AID 804 | 0.51% of 140,000 active | inhibition, % at 10 µM | S. cerevisiae BB579 growth, OD615, 48 h;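 active = inhibition above a set limit, 3 SD over the mean compound inhibition, cut at about 44% in these data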
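Test system: S. cerevisiae DeaD strain BB579 yeast; Medium: restrictive CSMM-D medium; Compound: one dose, 10 µM compound with 0.25% DMSO; Incubation: 4 h cell preincubation, 48 h compound exposure, 30 °C humidified; Signal: OD at 615 nm; Benchmarks: amphotericin B at 10 µg/mL as positive control.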
* hit, by the source's call; . = no result given. Hits are enriched below; roughly 2.7% of the tested compounds scored in any of these assays.

SMILES | Yeast life ext | RAM network inh | SDO1 yeast rescue | BB579 growth dn
O=C(CSc1cc(Cl)ccc1Cl)NCC(=O)Nc1ccc(F)c(F)c1F | 6 | 9.4* | -0.51 | -66
COCCNC(=O)NC(=O)CN1CCCc2ccccc21 | . | 0 | . | .
CCCCCCCCCCCC(=O)NC(C(=O)O)C(O)c1ccccc1 (stereo not drawn) | . | 1 | . | .
CN1CCN(NC(=O)CC(C)(C)C)CC1 | . | 0 | . | .
CCCCC(=O)Nc1ccc(C(=O)Nc2ccc(S(=O)(=O)N3CCCC3)cc2)cc1 | -5 | 8.6* | -0.01 | -82
Cc1cccc(NC(=O)COn2nnc3ccc(S(C)(=O)=O)cc32)c1 | . | 3 | . | .
Cc1ccc(C(=O)Oc2cccc(NC(=O)c3ccccc3)c2)cc1C | 3 | 10* | -0.5 | -20
CCOc1ccc(CC(=O)OCn2nnc3ccccc3c2=O)cc1 | . | 4 | . | .
COC(=O)c1cc(OC)c(OC)cc1NC(=O)c1ccccc1C | . | 2 | . | .
O=C(Nc1ccccc1)C1=C[C@@H](c2ccc(Br)cc2)C[C@@H](OCc2ccc(CO)cc2)O1 | . | 9.4* | . | .
Cc1cc(O)c(/C=N/Nc2ccccc2)c(=O)o1 | -16 | 0 | -0.93 | 87*
CCOC(=O)CCS(=O)(=O)c1nc(-c2ccccc2)cc(C(F)(F)F)n1 | 67* | -1 | -0.91 | -32
O=C(COc1ccc(NS(=O)(=O)c2ccc(F)cc2)cc1)N1CCOCC1 | . | 1 | . | .
CCOC(=O)C(=Cc1ccc(-n2ccnc2)cc1)C(=O)OCC | . | 0 | . | .
COc1cc(-c2nc3ccc4ccccc4c3c3c2CCC3)ccc1O | -9 | 3 | -1.4 | 85*
O=S(=O)(c1ccc(F)cc1)N(CCO)CC(O)Cn1c2ccccc2c2ccccc21 (stereo not drawn) | -4 | 8.7* | -1.5 | 8
CS(=O)(=O)c1nsc2nc(=O)c(/C=C3\C=Nc4ccccc43)c(N)n12 | . | 9.9* | . | .
O=C1[C@@H]2[C@H](Cc3ccc(O)cc3)N[C@]3(C(=O)Nc4ccccc43)[C@@H]2C(=O)N1c1ccc(F)cc1 | 1 | 1 | 0.15 | -29
CCOC(=O)C1=NN(c2ccccc2C)C2=NC(C)=C(C(=O)OC)C(c3cccs3)N12 (stereo not drawn) | . | 2 | -0.91 | -14
Cc1cccc(N(C(=O)c2snc(C(N)=O)c2N)C(C)C(=O)NCC2CCCO2)c1 (stereo not drawn) | . | 1 | . | .
COc1ccc(NC(=O)CN2CCCCC2)cc1 | -16 | 2 | 0.66 | 4
Cc1ccc(S(=O)(=O)C/N=C(/NC(=S)N(c2ccccc2)c2ccccc2)c2ccccc2)cc1 | 46* | 1 | 0.05 | -46
Cc1cc(C(=O)Nc2nnc(C3CCCCC3)s2)no1 | -6 | 1 | -0.88 | -8
Cc1c(NC(=O)c2ccc(Br)s2)c(=O)n(-c2ccccc2)n1C | . | 1 | . | .
O=C(NC(NC(=S)Nc1ccccc1Cl)C(Cl)(Cl)Cl)c1cccc(Cl)c1 (stereo not drawn) | 3 | 9.4* | -0.06 | -12
SMILES | Yeast life ext | RAM network inh | SDO1 yeast rescue | BB579 growth dn
Cc1sc2ncnc(N/N=C/c3ccccc3O)c2c1C | 2 | -1 | -0.16 | 68*
CCSc1cc(N2CCCC2)nc(-c2ccccc2)n1 | -6 | 0 | -0.21 | -27
O=C(CNCc1ccccc1)Nc1ccc(Oc2ccccc2)cc1 | . | 11* | . | .
Cc1nn(CC(=O)OCC(=O)NC(C)c2ccccc2)c(C)c1[N+](=O)[O-] (stereo not drawn) | . | -1 | . | .
N#Cc1ccc(-c2cccnc2)nc1SCc1ccc(Cl)cc1Cl | 0 | 4 | -2.4 | -35
COc1ccc(CNC(=O)c2nnn(-c3cccc(C(F)(F)F)c3)c2N)cc1 | . | 0 | . | .
O=C(COc1ccc(-c2ccccc2)cc1)N1CCCC1 | . | 1 | . | .
COc1ccc(CNC(=O)C(c2cccs2)N(Cc2ccco2)C(=O)Cc2cccs2)cc1 (stereo not drawn) | . | 11* | -1.2 | -47
CC/C(=N\NC(=O)c1cc(C)nc2ccccc12)c1ccc(C)s1 | -3 | 3 | -0.32 | -14
O=C1CCCC/C1=N\Nc1ccc(OCc2ccccc2)cc1 | 4 | 1 | 0.71 | 92*
Cc1ccc(C)c(NNC(N)=S)c1 | . | 2 | . | .
CCCCCCN1N=C(C)C(C(=O)c2ccc(Cl)cc2)C1=O (stereo not drawn) | -5 | -1 | 0.86 | 87*
Cc1cccc(-c2noc(CN(C(C)C)S(=O)(=O)c3ccc(F)cc3)n2)c1 | -2 | 8.5* | -0.69 | -62

Compound activity from PubChem BioAssay.
